From ChEMBL document CHEMBL1127538, “Anti-HIV michellamines from Ancistrocladus korupensis” (J Med Chem, 1994)

How the values were obtained:
Type in all cases: functional, cell-based
[1] = system: C8166; experiment: Anti -HIV activity was measured against C8166/HIV-1(RF); details: Homo sapiens
Outline: (§1)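 Cell lines in RPMI 1640 without phenol red, with 5% fetal bovine serum, 2 mM L-glutamine and 50 µg/mL gentamicin, at 37 °C and 5% CO2. Seeded at 5 × 10^5 cells/well and infected with pretitered virus at MOI 0.01-0.05, chosen for complete cell killing by day 6. Half-log aqueous dilutions of acetate salts tested in triplicate. XTT formazan read after 6 days; EC50 is 50% inhibition of virus-induced killing.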

[2] = system: CEM-SS; experiment: Anti -HIV activity was measured against CEM-SS/HIV-1 (NIH-DZ); details: Homo sapiens; outline: as §1
[3] = system: LDV-7 cell line; experiment: Cytotoxicity was measured against LDV-7/HIV-1(RF); details: Homo sapiens
Outline: (§2)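 Cytotoxicity was measured in cells-plus-drug control wells run alongside the antiviral assay. Serial half-log dilutions of acetate salts were tested in triplicate. After 6 days at 37 °C, viability was read spectrophotometrically by XTT reduction to soluble formazan. IC50 is the concentration giving a 50% decrease in viable cell number.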

[4] = system: CEM-SS; experiment: Anti-HIV activity was measured against HIV-1 Promonocytropic MN clinical isolates in CEM-SS cells; details: Homo sapiens; outline: as §1
[5] = system: CEM-SS; experiment: Anti-HIV activity was measured against HIV-1,RF laboratory strains in CEM-SS cells; details: Homo sapiens; outline: as §1
[6] = system: CEM-SS; experiment: Anti-HIV activity was measured against HIV-1 Lymphotropic G clinical isolates in CEM-SS cells; details: Homo sapiens; outline: as §1
[7] = system: CEM-SS; experiment: Anti-HIV activity was measured against HIV-1,LAV laboratory strains in CEM-SS cells; details: Homo sapiens; outline: as §1
[8] = system: MT2; experiment: Anti-HIV activity was measured against drug resistant HIV-1 A17 in MT-2 cells; details: Homo sapiens
Outline: (§3)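 MT-2 cells (RPMI 1640 without phenol red, 5% FBS, 2 mM L-glutamine, 50 µg/mL gentamicin; 37 °C, 5% CO2) seeded at 5 × 10^5 cells/well and infected at an MOI pretitered for complete cell killing by day 6 (MOI 0.01-0.05). Serial half-log aqueous dilutions of acetate salt added in triplicate. After 6 days at 37 °C, viability read by XTT formazan. EC50 = 50% inhibition of virus-induced killing.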

[9] = system: CEM-SS; experiment: Cytotoxicity was measured against CEM-SS/HIV-1 (NIH-DZ); details: Homo sapiens; outline: as §2
[10] = system: MT2; experiment: Anti -HIV activity was measured against MT-2/HIV-1(RF); details: Homo sapiens; outline: as §3
[11] = system: CEM-SS; experiment: Anti-HIV activity was measured against HIV-1 Promonocytropic 214 clinical isolates in CEM-SS cells; details: Homo sapiens; outline: as §1
[12] = system: PMC; experiment: Anti -HIV activity was measured against PMCs/HIV-1(Ba-L); details: Homo sapiens
Outline: (§4)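 Lymphocytes and macrophages were isolated fresh from donor whole blood by Ficoll-Hypaque centrifugation. They were infected at an MOI giving maximal virus production by day 6 and treated with half-log dilutions of acetate salts in triplicate. After 6 days at 37 °C, RT activity or p24 core protein was quantified in cell-free supernatants. EC50 is 50% inhibition of virus production.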

[13] = system: MT2; experiment: Cytotoxicity was measured against MT-2/HIV-1(RF).; details: Homo sapiens; outline: as §2
[14] = system: MT2; experiment: Anti -HIV activity was measured against MT-2/HIV-2(NIH-DZ); details: Homo sapiens; outline: as §3
[15] = system: PBL; experiment: Cytotoxicity was measured against PBLs/HIV-1 (WEJO); details: Homo sapiens
[16] = system: CEM-SS; experiment: Anti-HIV activity was measured against HIV-1 Lymphotropic MCK clinical isolates in CEM-SS cells; details: Homo sapiens; outline: as §1
[17] = system: LDV-7 cell line; experiment: Anti -HIV activity was measured against LDV-7/HIV-1(RF); details: Homo sapiens; outline: as §1
[18] = system: CEM-SS; experiment: Anti-HIV activity was measured against HIV-1 Lymphotropic 205 clinical isolates in CEM-SS cells; details: Homo sapiens; outline: as §1
[19] = system: MT2; experiment: Cytotoxicity was measured against MT-2/HIV-2(NIH-DZ); details: Homo sapiens; outline: as §2
[20] = system: AA5; experiment: Anti -HIV activity was measured against AA5/HIV-1(IIIB); details: Homo sapiens; outline: as §1
[21] = system: CEM-SS; experiment: Anti-HIV activity was measured against HIV-2 CBL-20 laboratory strains in CEM-SS cells; details: Homo sapiens; outline: as §1
[22] = system: C-344 cell line; experiment: Anti -HIV activity was measured against C-344/HIV-1(RF); details: Homo sapiens; outline: as §1
[23] = system: CEM-SS; experiment: Anti-HIV activity was measured against HIV-1 Lymphotropic PM16 clinical isolates in CEM-SS cells; details: Homo sapiens; outline: as §1
[24] = system: CCRF-CEM; experiment: Anti -HIV activity was measured against 174*CEM/HIV-1(IIIB); details: Homo sapiens; outline: as §1
[25] = system: CEM-SS; experiment: Anti-HIV activity was measured against HIV-2 ROD strain laboratory strains in CEM-SS cells; details: Homo sapiens; outline: as §1
[26] = system: CEM-SS; experiment: Anti-HIV activity was measured against HIV-1 Promonocytropic SKI clinical isolates in CEM-SS cells; details: Homo sapiens; outline: as §1
[27] = system: CEM-SS; experiment: Cytotoxicity was measured against CEM-SS/HIV-1 (RF); details: Homo sapiens; outline: as §2
[28] = system: CEM-SS; experiment: Anti-HIV activity was measured against HIV-2 MS laboratory strains in CEM-SS cells; details: Homo sapiens; outline: as §1
[29] = system: MT2; experiment: Anti-HIV activity was measured against drug resistant HIV-1 G9106 in MT-2 cells; details: Homo sapiens; outline: as §3
[30] = system: CEM-SS; experiment: Anti-HIV activity was measured against HIV-2 NIH-DZ strain laboratory strains in CEM-SS cells; details: Homo sapiens; outline: as §1
[31] = system: CEM-SS; experiment: Anti-HIV activity was measured against HIV-1 Promonocytropic TPI clinical isolates in CEM-SS cells; details: Homo sapiens; outline: as §1
[32] = system: CCRF-CEM; experiment: Cytotoxicity was measured against 174*CEM/HIV-1(IIIB); details: Homo sapiens; outline: as §2
[33] = system: PMC; experiment: Cytotoxicity was measured against PMCs/HIV-1(Ba-L); details: Homo sapiens
[34] = system: CEM-SS; experiment: Anticytopathic activity was measured against HIV-2(CBL-20 strain) in CEM-SS human lymphoblastoid target cells; outline: as §1
[35] = system: AA5; experiment: Cytotoxicity was measured against AA5/HIV-1(IIIB); details: Homo sapiens; outline: as §2
[36] = system: C-344 cell line; experiment: Cytotoxicity was measured against C-344/HIV-1(RF); details: Homo sapiens; outline: as §2
[37] = system: CEM-SS; experiment: Anti-HIV activity was measured against HIV-1,IIIB laboratory strains in CEM-SS cells; details: Homo sapiens; outline: as §1
[38] = system: CEM-SS; experiment: Anti -HIV activity was measured against CEM-SS/HIV-1 (RF); details: Homo sapiens; outline: as §1
[39] = system: PBL; experiment: Anti -HIV activity was measured against PBLs/HIV-1 (WEJO); details: Homo sapiens; outline: as §4
[40] = system: C8166; experiment: Cytotoxicity was measured against C8166/HIV-1(RF); details: Homo sapiens; outline: as §2
[41] = system: CEM-SS; experiment: Anticytopathic activity was measured against HIV-1(RF strain) in CEM-SS human lymphoblastoid target cells; outline: as §1

Question: Which EC50 [1] does the source give for COc1cc(C)cc2c(-c3c(O)cc(O)c4c3C[C@@H](C)N[C@@H]4C)cc(-c3cc(-c4c(O)cc(O)c5c4C[C@@H](C)N[C@@H]5C)c4cc(C)cc(OC)c4c3O)c(O)c12 (stereo in doubt; form 3) [MICHELLAMINE A] here?
Answer: 88 µM

Question: And the EC50 [2]?
Answer: 1 µM

Question: And the IC50 [3]?
Answer: 100 µM

Question: What about the EC50 [4] of the same compound?
Answer: 13 µM

Question: What about the EC50 [5] of the same compound?
Answer: 12 µM

Question: And the EC50 [6]?
Answer: 3 µM

Question: And the EC50 [7]?
Answer: 4 µM

Question: What about the EC50 [8] of the same compound?
Answer: 9 µM

Question: What about the IC50 [9] of the same compound?
Answer: 42 µM

Question: What about the EC50 [10] of the same compound?
Answer: 40 µM

Question: And the EC50 [11]?
Answer: 10 µM

Question: And the EC50 [12]?
Answer: 10 µM

Question: And the IC50 [13]?
Answer: 200 µM

Question: What about the EC50 [14] of the same compound?
Answer: 6 µM

Question: What about the IC50 [15] of the same compound?
Answer: > 240 µM

Question: What about the EC50 [16] of the same compound?
Answer: 3 µM

Question: What about the EC50 [17] of the same compound?
Answer: 13 µM

Question: What about the EC50 [18] of the same compound?
Answer: 11 µM

Question: What about the IC50 [19] of the same compound?
Answer: 100 µM

Question: What about the EC50 [20] of the same compound?
Answer: 33 µM

Question: What about the EC50 [21] of the same compound?
Answer: 2 µM

Question: What about the EC50 [22] of the same compound?
Answer: 39 µM

Question: What about the EC50 [23] of the same compound?
Answer: 12 µM

Question: What about the EC50 [24] of the same compound?
Answer: 23 µM

Question: What about the EC50 [25] of the same compound?
Answer: 18 µM

Question: And the EC50 [26]?
Answer: 12 µM

Question: And the IC50 [27]?
Answer: 120 µM

Question: What about the EC50 [28] of the same compound?
Answer: 7 µM

Question: What about the EC50 [29] of the same compound?
Answer: 5 µM

Question: What about the EC50 [30] of the same compound?
Answer: 5 µM

Question: And the EC50 [31]?
Answer: 6 µM

Question: And the IC50 [32]?
Answer: > 125 µM

Question: What about the IC50 [33] of the same compound?
Answer: > 240 µM

Question: And the EC50 [34]?
Answer: 2 µM

Question: And the IC50 [35]?
Answer: > 125 µM

Question: And the IC50 [36]?
Answer: 160 µM

Question: What about the EC50 [37] of the same compound?
Answer: 1 µM

Question: And the EC50 [38]?
Answer: 13 µM

Question: What about the EC50 [39] of the same compound?
Answer: 5 µM

Question: What about the IC50 [40] of the same compound?
Answer: > 240 µM

Question: Which EC50 ([41]; cem-ss) does the source give for COc1cc(C)cc2c(-c3c(O)cc(O)c4c3C[C@@H](C)N[C@@H]4C)cc(-c3cc(-c4c(O)cc(O)c5c4C[C@@H](C)N[C@@H]5C)c4cc(C)cc(OC)c4c3O)c(O)c12 (stereo in doubt; form 2) [MICHELLAMINE A] here?
Answer: 13 µM

Question: With COc1cc(C)cc2c(-c3c(O)cc(O)c4c3C[C@@H](C)N[C@@H]4C)cc(-c3cc(-c4c(O)cc(O)c5c4C[C@@H](C)N[C@@H]5C)c4cc(C)cc(OC)c4c3O)c(O)c12 (stereo in doubt; form 1) [MICHELLAMINE A] as the compound, how does the EC50 [34] read?
Answer: 10 µM

Question: What about the EC50 ([41]; Homo sapiens, CEM-SS) of the same compound?
Answer: 10 µM
